Data published in ChEMBL document CHEMBL4257465, “Strigolactones: a plant phytohormone as novel anti-inflammatory agents” (Medchemcomm, 2018).

What was measured:
RAW264.7 [1] = assay: Antiinflammatory activity in LPS-induced mouse RAW264.7 cells assessed as TNFalpha levels at 2.5 uM pretreated for 2 hrs followed by LPS stimulation and measured after 12 hrs by ELISA (reference value: 5313.7 +/- 420.9 pg/ml); type: functional
RAW264.7 [2] = assay: Antiinflammatory activity in LPS-induced mouse RAW264.7 cells assessed as IL-6 levels at 2.5 uM pretreated for 2 hrs followed by LPS stimulation and measured after 24 hrs by ELISA (reference value: 1966.6 +/- 102.3 pg/ml); type: functional
Procedure, shortened: (§1)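 RAW264.7 murine macrophages (DMEM, 10% serum, 37 °C, 5% CO2) seeded at 5 × 10^5 cells per well, pretreated 2 h with compound at 10, 5, 2.5 or 1.25 μM (DMSO 0.1% v/v), then LPS (E. coli 0127:B8) 100 ng mL−1 added. Supernatant TNF-α or IL-6 read by mouse ELISA kit after 6, 12 and 24 h. Mean ± SD, n = 3, three independent experiments.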

[3] = biological target: T1, NF-kappa-B inhibitor alpha (Mus musculus) (UniProt Q9Z1E3); assay: Inhibition of LPS-induced IkappaBalpha phosphorylation in mouse RAW264.7 cells after 4 hrs by Western blot analysis; type: cell-based
T1 sequence (whole entry): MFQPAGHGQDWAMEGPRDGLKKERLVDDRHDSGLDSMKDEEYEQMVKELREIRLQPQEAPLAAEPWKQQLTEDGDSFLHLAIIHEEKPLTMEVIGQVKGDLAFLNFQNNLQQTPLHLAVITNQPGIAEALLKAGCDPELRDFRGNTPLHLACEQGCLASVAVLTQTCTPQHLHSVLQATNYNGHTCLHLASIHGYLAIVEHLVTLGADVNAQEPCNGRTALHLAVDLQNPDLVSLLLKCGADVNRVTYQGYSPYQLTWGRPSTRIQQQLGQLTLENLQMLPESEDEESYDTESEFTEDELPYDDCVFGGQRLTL
Procedure, shortened: (§2)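 RAW264.7 cells at 2 × 10^6 per well given fresh medium with compound (10, 5, 2.5, 1.25 μM) plus LPS 500 ng mL−1 for 4 h. Lysed in IP buffer with 1 mM PMSF, protein by BCA. Run on 12.5% SDS-PAGE and blotted. Phospho and total ERK1/2 (Thr202/Tyr204), p38 (Thr180/Tyr182), IκBα (Ser32/36) and NF-κB p65 detected by ECL. Mean ± SD, n = 3.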

RAW264.7 [4] = assay: Antiinflammatory activity in LPS-induced mouse RAW264.7 cells assessed as IL-6 levels at 10 uM pretreated for 2 hrs followed by LPS stimulation and measured after 6 hrs by ELISA (reference value: 472.3 +/- 25.8 pg/ml); type: functional; procedure, shortened: as §1
RAW264.7 [5] = assay: Antiinflammatory activity in LPS-induced mouse RAW264.7 cells assessed as IL-6 levels at 2.5 uM pretreated for 2 hrs followed by LPS stimulation and measured after 12 hrs by ELISA (reference value: 1394 +/- 62.6 pg/ml); type: functional; procedure, shortened: as §1
RAW264.7 [6] = assay: Antiinflammatory activity in LPS-induced mouse RAW264.7 cells assessed as TNFalpha levels at 1.25 uM pretreated for 2 hrs followed by LPS stimulation and measured after 6 hrs by ELISA (reference value: 4377.1 +/- 318.6 pg/ml); type: functional; procedure, shortened: as §1
RAW264.7 [7] = assay: Antiinflammatory activity in mouse RAW264.7 cells assessed as inhibition of LPS-induced NO production pretreated for 2 hrs followed by LPS stimulation measured after 24 hrs by Griess assay; type: functional, cell-based
Procedure, shortened: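 RAW264.7 murine macrophages (DMEM, 10% serum, 37 °C, 5% CO2) seeded at 5 × 10^4 cells/well and cultured 18 h. Compounds tested at 1–100 μM (DMSO 0.1% v/v), with LPS (E. coli 0127:B8) at 100 ng mL−1. Supernatant nitrite read with Griess reagent (10 min, room temperature, OD540).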

RAW264.7 [8] = assay: Antiinflammatory activity in LPS-induced mouse RAW264.7 cells assessed as TNFalpha levels at 10 uM pretreated for 2 hrs followed by LPS stimulation and measured after 12 hrs by ELISA (reference value: 5313.7 +/- 420.9 pg/ml); type: functional; procedure, shortened: as §1
RAW264.7 [9] = assay: Antiinflammatory activity in LPS-induced mouse RAW264.7 cells assessed as TNFalpha levels at 2.5 uM pretreated for 2 hrs followed by LPS stimulation and measured after 24 hrs by ELISA (reference value: 9653.7 +/- 377.3 pg/ml); type: functional; procedure, shortened: as §1
RAW264.7 [10] = assay: Antiinflammatory activity in LPS-induced mouse RAW264.7 cells assessed as TNFalpha levels at 5 uM pretreated for 2 hrs followed by LPS stimulation and measured after 24 hrs by ELISA (reference value: 9653.7 +/- 377.3 pg/ml); type: functional; procedure, shortened: as §1
RAW264.7 [11] = assay: Antiinflammatory activity in LPS-induced mouse RAW264.7 cells assessed as TNFalpha levels at 5 uM pretreated for 2 hrs followed by LPS stimulation and measured after 6 hrs by ELISA (reference value: 4377.1 +/- 318.6 pg/ml); type: functional; procedure, shortened: as §1
RAW264.7 [12] = assay: Antiinflammatory activity in LPS-induced mouse RAW264.7 cells assessed as TNFalpha levels at 1.25 uM pretreated for 2 hrs followed by LPS stimulation and measured after 24 hrs by ELISA (reference value: 9653.7 +/- 377.3 pg/ml); type: functional; procedure, shortened: as §1
RAW264.7 [13] = assay: Antiinflammatory activity in LPS-induced mouse RAW264.7 cells assessed as IL-6 levels at 2.5 uM pretreated for 2 hrs followed by LPS stimulation and measured after 6 hrs by ELISA (reference value: 472.3 +/- 25.8 pg/ml); type: functional; procedure, shortened: as §1
RAW264.7 [14] = assay: Antiinflammatory activity in LPS-induced mouse RAW264.7 cells assessed as TNFalpha levels at 10 uM pretreated for 2 hrs followed by LPS stimulation and measured after 6 hrs by ELISA (reference value: 4377.1 +/- 318.6 pg/ml); type: functional; procedure, shortened: as §1
RAW264.7 [15] = assay: Antiinflammatory activity in LPS-induced mouse RAW264.7 cells assessed as IL-6 levels at 5 uM pretreated for 2 hrs followed by LPS stimulation and measured after 12 hrs by ELISA (reference value: 1394 +/- 62.6 pg/ml); type: functional; procedure, shortened: as §1
RAW264.7 [16] = assay: Antiinflammatory activity in LPS-induced mouse RAW264.7 cells assessed as TNFalpha levels at 1.25 uM pretreated for 2 hrs followed by LPS stimulation and measured after 12 hrs by ELISA (reference value: 5313.7 +/- 420.9 pg/ml); type: functional
[17] = biological target: Mitogen-activated protein kinase 1 and 3 (ERK2 and ERK1) (Mus musculus) (UniProt P63085+Q63844); assay: Inhibition of LPS-induced ERK1/2 phosphorylation in mouse RAW264.7 cells after 4 hrs by Western blot analysis; type: cell-based; procedure, shortened: as §2
Sequence of Mitogen-activated protein kinase 1 and 3 (ERK2 and ERK1) (Mus musculus) (P63085 whole entry, looked up): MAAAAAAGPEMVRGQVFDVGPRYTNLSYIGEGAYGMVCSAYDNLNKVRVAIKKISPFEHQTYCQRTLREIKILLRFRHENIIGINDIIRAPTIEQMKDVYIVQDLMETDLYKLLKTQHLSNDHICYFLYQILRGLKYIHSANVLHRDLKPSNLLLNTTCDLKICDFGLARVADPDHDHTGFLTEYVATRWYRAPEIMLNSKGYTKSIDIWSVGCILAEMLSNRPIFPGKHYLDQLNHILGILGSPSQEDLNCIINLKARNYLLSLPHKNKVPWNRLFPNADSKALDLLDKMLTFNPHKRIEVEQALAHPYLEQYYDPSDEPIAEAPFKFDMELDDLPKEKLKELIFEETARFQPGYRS
Sequence of Mitogen-activated protein kinase 1 and 3 (ERK2 and ERK1) (Mus musculus) (Q63844 whole entry, looked up): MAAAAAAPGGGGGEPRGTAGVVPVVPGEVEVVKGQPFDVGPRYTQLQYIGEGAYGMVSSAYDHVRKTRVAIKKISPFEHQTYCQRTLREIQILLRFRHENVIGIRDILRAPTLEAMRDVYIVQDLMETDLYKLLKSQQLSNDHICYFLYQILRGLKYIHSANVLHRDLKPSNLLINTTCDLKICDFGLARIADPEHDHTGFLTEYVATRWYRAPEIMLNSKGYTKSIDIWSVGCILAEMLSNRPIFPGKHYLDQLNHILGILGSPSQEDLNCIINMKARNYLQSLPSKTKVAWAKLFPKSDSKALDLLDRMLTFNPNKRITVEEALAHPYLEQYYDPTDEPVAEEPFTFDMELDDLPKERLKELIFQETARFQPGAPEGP

RAW264.7 [18] = assay: Antiinflammatory activity in LPS-induced mouse RAW264.7 cells assessed as IL-6 levels at 10 uM pretreated for 2 hrs followed by LPS stimulation and measured after 12 hrs by ELISA (reference value: 1394 +/- 62.6 pg/ml); type: functional; procedure, shortened: as §1
RAW264.7 [19] = assay: Antiinflammatory activity in LPS-induced mouse RAW264.7 cells assessed as IL-6 levels at 1.25 uM pretreated for 2 hrs followed by LPS stimulation and measured after 24 hrs by ELISA (reference value: 1966.6 +/- 102.3 pg/ml); type: functional; procedure, shortened: as §1

Compound | Activity (RAW264.7 [1]) [pg/mL] | Activity (RAW264.7 [2]) [pg/mL] | inhibition [3] | Activity (RAW264.7 [4]) [pg/mL] | Activity (RAW264.7 [5]) [pg/mL] | Activity (RAW264.7 [6]) [pg/mL] | IC50 (RAW264.7 [7]) [µM] | Activity (RAW264.7 [8]) [pg/mL] | Activity (RAW264.7 [9]) [pg/mL] | Activity (RAW264.7 [10]) [pg/mL] | Activity (RAW264.7 [11]) [pg/mL] | Activity (RAW264.7 [12]) [pg/mL] | Activity (RAW264.7 [13]) [pg/mL] | Activity (RAW264.7 [14]) [pg/mL] | Activity (RAW264.7 [15]) [pg/mL] | Activity (RAW264.7 [16]) [pg/mL] | inhibition [17] | Activity (RAW264.7 [18]) [pg/mL] | Activity (RAW264.7 [19]) [pg/mL]
CC1=C[C@H](O/C=C2/C(=O)O[C@@H]3c4ccccc4C[C@H]23)OC1=O | 5186.9 | 1729.3 | Dose-dependent effect | 302.3 | 1267.7 | 4388.3 | 3.14 | 4685.5 | 9397.7 | 9085.5 | 4140.7 | 9565.4 | 433.6 | 3862.3 | 1090.7 | 5303.7 | Dose-dependent effect | 869 | 1892.3
CC1=C[C@@H](O/C=C2/C(=O)O[C@H]3c4ccccc4C[C@@H]23)OC1=O | 5212.4 | 1787.6 | Dose-dependent effect | 340.6 | 1296 | 4367.3 | 3.51 | 4721.3 | 9444.5 | 9318.5 | 4209.3 | 9582.9 | 447.9 | 3927.4 | 1177 | 5319.6 | Dose-dependent effect | 998.2 | 1936.5
